Measurements as given in ChEMBL document CHEMBL2203063, “Azo-reductase activated budesodine prodrugs for colon targeting” (Bioorg Med Chem Lett, 2012).

Legend:
[1] = Drug metabolism assessed as Clostridium perfringes azoreductase-mediated hydrazine reoxidation to parent azo compound formation at pH 7.4 by HPLC analysis; type: ADME; details: clostridium perfringens
[2] = Drug metabolism assessed as Clostridium perfringes azoreductase-mediated hydrazine formation at pH 7.4 by HPLC analysis; type: ADME; details: clostridium perfringens
[3] = Prodrug conversion assessed as Clostridium perfringes azoreductase-mediated reduction after 6 hrs at pH 7.4; type: ADME; details: clostridium perfringens, pH 7.4, 6 h
Outline: (§1)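 Prodrugs incubated anaerobically with a suspension of azoreductase-producing Clostridium perfringens at 37 °C, pH 7.4, sampled over 24 h. Progress curves tracked loss of prodrug and appearance of budesonide and linker byproducts (the dihydroquinolone or 3,3-dimethyl-1,3-dihydro-indol-2-one). Assay conditions follow the group's earlier method.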

[4] = Prodrug conversion assessed as Clostridium perfringes azoreductase-mediated budesonide formation at pH 7.4; type: ADME; details: clostridium perfringens; outline: as §1
[5] = Chemical stability in simulated doudenal juice up to 24 hrs; type: physicochemical
Outline: (§2)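 Prodrug incubated in simulated duodenal or gastric juice at 37 °C and followed for up to 24 h to see whether it stays intact.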

[6] = Chemical stability in simulated gastric juice up to 24 hrs; type: physicochemical; details: simulated gi fluid; outline: as §2
[7] = Prodrug conversion in buffer assessed as half life of cyclization at pH 7 to 7.5; type: physicochemical
[8] = Prodrug conversion in buffer assessed as half life of cyclization at pH 5; type: physicochemical
[9] = Prodrug conversion in buffer assessed as half life of cyclization at pH 5.5; type: physicochemical
[10] = Prodrug conversion in buffer assessed as half life of cyclization at pH 3.44; type: physicochemical
[11] = Prodrug conversion in buffer assessed as half life of cyclization at pH 2.5; type: physicochemical
[12] = Drug metabolism assessed as Clostridium perfringes azoreductase-mediated cyclization to dihydroquinolone at pH 7.4; type: ADME; details: clostridium perfringens; outline: as §1
[13] = Drug metabolism assessed as Clostridium perfringes azoreductase-mediated hydrolysis at pH 7.4; type: ADME; details: clostridium perfringens

Q: With `CCCC1O[C@@H]2C[C@H]3[C@@H]4CCC5=CC(=O)C=C[C@]5(C)[C@H]4[C@@H](O)C[C@]3(C)[C@]2(C(=O)COC(=O)CCc2ccccc2/N=N/c2ccc(C(=O)O)cc2)O1` (mixture of isomers) as the compound, how does the Drug metabolism [1] read?
A: Active

Q: What about the Drug metabolism [2] of the same compound?
A: Active

Q: What about the Drug metabolism [3] of the same compound?
A: Not Active

Q: And the Drug metabolism [4]?
A: Not Active

Q: What about the Stability [5] of the same compound?
A: Stable

Q: What about the Stability [6] of the same compound?
A: Stable

Q: Which results are given for `CCCC1O[C@@H]2C[C@H]3[C@@H]4CCC5=CC(=O)C=C[C@]5(C)[C@H]4[C@@H](O)C[C@]3(C)[C@]2(C(=O)COC(=O)CCc2ccccc2N)O1` (mixture of isomers)?
A: t1/2 [7]: 201 min; t1/2 [8]: 52.7 min; t1/2 [9]: 73.2 min; t1/2 [10]: 29.3 min; t1/2 [11]: 25.9 min

Q: With `CCCC1O[C@@H]2C[C@H]3[C@@H]4CCC5=CC(=O)C=C[C@]5(C)[C@H]4[C@@H](O)C[C@]3(C)[C@]2(C(=O)COC(=O)C(C)(C)c2ccccc2/N=N/c2ccc(O)c(C(=O)O)c2)O1` (mixture of isomers) as the compound, how does the Drug metabolism [12] read?
A: Active

Q: And the Drug metabolism [3]?
A: Active

Q: And the Drug metabolism [4]?
A: Active

Q: And the Stability [5]?
A: Stable

Q: And the Stability [6]?
A: Stable

Q: With `CCCC1O[C@@H]2C[C@H]3[C@@H]4CCC5=CC(=O)C=C[C@]5(C)[C@H]4[C@@H](O)C[C@]3(C)[C@]2(C(=O)COC(=O)CCc2ccccc2/N=N/c2ccc(O)c(C(=O)O)c2)O1` (mixture of isomers) as the compound, how does the Drug metabolism [3] read?
A: Active

Q: What about the Drug metabolism [13] of the same compound?
A: Not Active

Q: What about the Drug metabolism [4] of the same compound?
A: Active

Q: What about the Stability [5] of the same compound?
A: Stable

Q: And the Stability [6]?
A: Stable
